Source: ChEMBL document CHEMBL4152356, “Amphipathic sulfonamidobenzamides mimicking small antimicrobial marine natural products; investigation of antibacterial and anti-biofilm activity against antibiotic resistant clinical isolates” (Bioorg Med Chem, 2018)

Legend:
[1] = system: MRC5; assay: Cytotoxicity against human MRC5 cells after 72 hrs by MTS assay; type: cell-based; settings: MRC5, 72 h
In short: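 MRC-5 lung fibroblasts in DMEM with 10% FBS, 37 °C, 5% CO2; seeded at 4000 cells/well, adhered 24 h, medium replaced. Two-fold dilutions up to 100 µg/ml for 72 h, then MTS for 1 h and absorbance at 485 nm. Controls were 1% DMSO (negative) and 0.5% Triton X-100 (positive). EC50 is the concentration giving 50% inhibition of survival.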

[2] = system: Staphylococcus epidermidis; assay: Antibacterial activity against methicillin resistant Staphylococcus epidermidis RP62A ATCC 35984/CCUG 31568 after 48 hrs by microdilution method; type: functional; settings: RP62A ATCC 35984/CCUG 31568, 48 h
In short: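 Broth microdilution (modified CLSI M07-A9) against the MRSE reference strain. Inoculum of about 2.5-3 × 10^4 cells/ml in Mueller-Hinton broth mixed 1:1 with serial compound dilutions; final DMSO ≤1%. Incubated 35 °C, 48 h.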

[3] = system: Pseudomonas aeruginosa; assay: Antibacterial activity against Pseudomonas aeruginosa PAO1 DSM 19880 ATCC 15692 after 48 hrs by microdilution method; type: functional; settings: PAO1 DSM 19880 ATCC 15692, 48 h
In short: (§1)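 Broth microdilution (CLSI M07-A9, modified) in Mueller-Hinton broth; inoculum about 2.5-3 × 10^4 cells/ml mixed 1:1 with serial compound dilutions. Stock solutions in up to 100% DMSO, final DMSO ≤1%. Incubated 35 °C for 48 h.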

[4] = Selectivity index, ratio of EC50 for human RBC to MIC for methicillin resistant Staphylococcus epidermidis RP62A ATCC 35984/CCUG 31568; type: toxicity; settings: human red blood cells (RBC), read-out: Selectivity Index
In short: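 SI = hemolytic EC50 / MRSE MIC. Hemolysis: washed human RBCs (heparinized blood, healthy adult donor) at 10% in PBS pH 7.4, mixed 9:1 with serial compound dilutions, 37 °C for 1 h. 0.05% Triton X-100 set 100% lysis, 0.5% DMSO set baseline. MIC from MHB microdilution, 35 °C, […].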

[5] = system: Bacillus subtilis; assay: Antibacterial activity against Bacillus subtilis 168 ATCC 23857 after 48 hrs by microdilution method; type: functional; settings: subsp. subtilis str. 168 ATCC 23857, 48 h; in short: as §1
[6] = system: Staphylococcus aureus; assay: Antibacterial activity against Staphylococcus aureus ATCC 9144 after 48 hrs by microdilution method; type: functional; settings: ATCC 9144, 48 h; in short: as §1
[7] = system: Escherichia coli; assay: Antibacterial activity against Escherichia coli ATCC 25922 after 48 hrs by microdilution method; type: functional; settings: ATCC 25922, 48 h; in short: as §1
[8] = system: Corynebacterium glutamicum; assay: Antibacterial activity against Corynebacterium glutamicum ATCC 13032 after 48 hrs by microdilution method; type: functional; settings: ATCC 13032, 48 h; in short: as §1
[9] = system: Erythrocyte; assay: Hemolytic activity against human RBC measured after 1 hr; type: cell-based
In short: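 Washed human RBCs from a healthy donor (heparinized) at 10% in PBS pH 7.4, mixed 9:1 with serial compound dilutions, 37 °C for 1 h. Baseline set by 0.5% DMSO in 50% PBS, 100% lysis by 0.05% Triton X-100. EC50 is the concentration giving 50% lysis.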

[10] = system: Enterococcus sp.; assay: Antibacterial activity against Enterococcus sp. clinical isolates after 24 hrs by microdilution method; type: functional
In short: (§2)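 Clinical isolate screen by broth microdilution with about 1-1.2 × 10^6 cells/ml and 24 h incubation. MIC is the lowest concentration with no growth. For isolate collections, MIC90 is the MIC inhibiting ≥90% of isolates. Multidrug resistance was defined as resistance to at least […] antimicrobial class.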

[11] = system: Klebsiella pneumoniae; assay: Antibacterial activity against Klebsiella pneumoniae clinical isolates after 24 hrs by microdilution method; type: functional; in short: as §2
[12] = system: Staphylococcus aureus; assay: Antibacterial activity against Staphylococcus aureus clinical isolates after 24 hrs by microdilution method; type: functional; in short: as §2
[13] = system: Pseudomonas aeruginosa; assay: Antibacterial activity against Pseudomonas aeruginosa clinical isolates after 24 hrs by microdilution method; type: functional; in short: as §2
[14] = system: Staphylococcus epidermidis; assay: Antibiofilm activity against Staphylococcus epidermidis RP62A ATCC 35984/CCUG 31568 incubated for 24 +/- 2 hrs by crystal violet staining based assay; type: functional
In short: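 Mature S. epidermidis RP62A biofilms: filtered overnight TSB culture adjusted to 2 McFarland, diluted in TSB with 1% glucose to about 6 × 10^6 CFU/ml, grown 24 ± 2 h at 37 °C static, then PBS-washed. Compounds in 50% TSBglu added for 24 ± 2 h at 37 °C. Biomass given as % of untreated control; ≥90% eradication threshold. Compounds tested at 2x, 5x and 10x MIC, 4-8 parallels on 2-3 plates, highest and lowest values excluded.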

[15] = system: Escherichia coli; assay: Antibacterial activity against Escherichia coli clinical isolates after 24 hrs by microdilution method; type: functional; in short: as §2

CC(C)(C)c1cc(C(=O)Nc2ccccc2C(=O)NCCNC(=N)N)cc(C(C)(C)C)c1.Cl
EC50 [1]: 22 µg/mL

Cc1cc(C)cc(S(=O)(=O)Nc2ccc(C(=O)NCCNC(=N)N)cc2)c1.Cl
MIC [2]: 64 µg/mL
MIC [3]: > 128 µg/mL
selectivity ratio [4]: > 2
MIC [5]: 64 µg/mL
MIC [6]: 128 µg/mL
MIC [7]: > 128 µg/mL
MIC [8]: 64 µg/mL
EC50 [9]: > 128 µg/mL
EC50 [1]: > 100 µg/mL

CC(C)(C)c1cc(C(C)(C)C)cc(S(=O)(=O)Nc2cccc(C(=O)NCCN)c2)c1.Cl
MIC [2]: 8 µg/mL
MIC [3]: 64 µg/mL
selectivity ratio [4]: 7
MIC [5]: 8 µg/mL
MIC [6]: 16 µg/mL
MIC [7]: 32 µg/mL
MIC [8]: 8 µg/mL
EC50 [9]: 58 µg/mL
EC50 [1]: 16 µg/mL

CC(C)(C)c1cc(C(C)(C)C)cc(S(=O)(=O)NCCCCNC(=N)N)c1.Cl
MIC [2]: 8 µg/mL
MIC [3]: 64 µg/mL
MIC [10]: 32 µg/mL
MIC [11]: 128 µg/mL
selectivity ratio [4]: 14
MIC [5]: 16 µg/mL
MIC [12]: 16 µg/mL
MIC [6]: 8 µg/mL
MIC [13]: 64 µg/mL
MIC [7]: 64 µg/mL
MIC [8]: 4 µg/mL
MBIC=>90 [14]: 40 µg/mL
MIC [15]: 128 µg/mL
EC50 [9]: 110 µg/mL
EC50 [1]: 42 µg/mL

CN(c1ccc(C(=O)NCCN)cc1)S(=O)(=O)c1cc(C(C)(C)C)cc(C(C)(C)C)c1.Cl
MIC [2]: 16 µg/mL
MIC [3]: 32 µg/mL
selectivity ratio [4]: 3
MIC [5]: 8 µg/mL
MIC [6]: 16 µg/mL
MIC [7]: 16 µg/mL
MIC [8]: 16 µg/mL
EC50 [9]: 53 µg/mL
EC50 [1]: 5 µg/mL

CC(C)(C)c1cc(C(C)(C)C)cc(S(=O)(=O)NCc2ccc(C(=O)NCCN)cc2)c1.Cl
MIC [2]: 16 µg/mL
MIC [3]: 32 µg/mL
selectivity ratio [4]: 6
MIC [5]: 8 µg/mL
MIC [6]: 32 µg/mL
MIC [7]: 32 µg/mL
MIC [8]: 8 µg/mL
EC50 [9]: 92 µg/mL
EC50 [1]: 20 µg/mL

CN(c1cccc(C(=O)NCCN)c1)S(=O)(=O)c1cc(C(C)(C)C)cc(C(C)(C)C)c1.Cl
MIC [2]: 16 µg/mL
MIC [3]: 32 µg/mL
selectivity ratio [4]: 2
MIC [5]: 8 µg/mL
MIC [6]: 16 µg/mL
MIC [7]: 16 µg/mL
MIC [8]: 8 µg/mL
EC50 [9]: 26 µg/mL
EC50 [1]: 10 µg/mL

CC(C)(C)c1cc(C(C)(C)C)cc(S(=O)(=O)Nc2ccccc2C(=O)NCCN)c1.Cl
MIC [2]: 32 µg/mL
MIC [3]: 128 µg/mL
MIC [10]: 32 µg/mL
MIC [11]: 128 µg/mL
selectivity ratio [4]: 2
MIC [5]: 32 µg/mL
MIC [12]: 32 µg/mL
MIC [6]: 32 µg/mL
MIC [13]: 128 µg/mL
MIC [7]: 64 µg/mL
MIC [8]: 16 µg/mL
MIC [15]: 128 µg/mL
EC50 [9]: 56 µg/mL
EC50 [1]: 10 µg/mL

CN(c1ccc(C(=O)NCCCN)cc1)S(=O)(=O)c1cc(C(C)(C)C)cc(C(C)(C)C)c1.Cl
MIC [2]: 16 µg/mL
MIC [3]: 32 µg/mL
selectivity ratio [4]: 2
MIC [5]: 8 µg/mL
MIC [6]: 16 µg/mL
MIC [7]: 16 µg/mL
MIC [8]: 8 µg/mL
EC50 [9]: 28 µg/mL
EC50 [1]: 9 µg/mL
